# A selection: hits, their analogues and other compounds. The true share with any hit is near 3.4%.
# ROCK2 inh: inhibitors of human ROCK2 kinase, primary screen, biochemical, high-throughput, luminescence. Rho-associated protein kinase 2 (Homo sapiens), O75116. actives 0.35% (n = 60,000). inhibition, % at 6 µM. purified ROCK2, Kinase-Glo ATP depletion luminescence;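 active means inhibition above the screen-wide mean inhibition plus 3 SD, cut at about 18% in these data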;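 further: plate controls were DMSO wells for no effect and Y-27632 control wells after no-enzyme background subtraction for full effect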
# JNK3 inh: JNK3 kinase activity inhibitors, primary screen, biochemical, human, purified enzyme; HTS; inhibition, % at 8 µM; actives 0.61% (n = 60,000); AID 746, 2007; in the data active means inhibition above about 17%;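 further: 0% = DMSO and 100% = reference inhibitor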
# SF-1 act: activators of human SF-1, primary screen, cell-based, CHO-K1, Gal4-SF-1 LBD, luciferase luminescence. CHO-K1 Gal4-SF-1 LBD luciferase reporter; % increase over DMSO SF-1-specific signal. Steroidogenic factor 1 (Homo sapiens), Q13285. activation, % at 10 µM. actives 1.9% (n = 65,000);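 active means activation above the mean activation of all tested compounds plus 3 SD, cut at about 50% in these data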
# Target sequence (Q13285 whole entry, looked up, the tested form may be a part): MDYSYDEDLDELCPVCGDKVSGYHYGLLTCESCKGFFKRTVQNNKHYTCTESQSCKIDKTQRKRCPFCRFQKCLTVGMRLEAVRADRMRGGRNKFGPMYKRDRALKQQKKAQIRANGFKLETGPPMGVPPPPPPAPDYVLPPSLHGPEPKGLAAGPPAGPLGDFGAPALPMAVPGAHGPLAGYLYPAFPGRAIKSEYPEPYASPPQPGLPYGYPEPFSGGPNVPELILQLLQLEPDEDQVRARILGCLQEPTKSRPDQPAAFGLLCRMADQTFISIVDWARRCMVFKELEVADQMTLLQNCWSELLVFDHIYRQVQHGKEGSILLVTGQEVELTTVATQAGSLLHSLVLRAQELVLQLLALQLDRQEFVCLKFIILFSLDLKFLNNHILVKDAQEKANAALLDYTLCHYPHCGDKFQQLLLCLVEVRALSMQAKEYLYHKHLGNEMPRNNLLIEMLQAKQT
#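 Assay system: CHO-K1 cells co-transfected with Gal4 DBD–human SF-1 LBD, 5xGal4 luciferase reporter / Input: 4,000 cells per well / Incubation: 20 h compound exposure at 37 °C after 1 h cell settling / Detection: SteadyLite luciferase luminescence / Control set: DMSO negative control and −SF1 background wells / Replication: one test per compound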
# MMP-13 inhibitor: human MMP13 inhibitors, primary screen, biochemical, FRET peptide cleavage; Collagenase 3 (Homo sapiens), P45452; MMP-13 fTHP FRET cleavage, Mca fluorescence; inhibition, % at 4 µM; actives 0.07% (n = 65,000); AID 570, 2006;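 active means inhibition above the mean of compound-free control plate wells plus 3 SD, cut at about 14% in these data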;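 further: 0% = DMSO wells and 100% = wells with reference MMP-13 inhibitor after basal subtraction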
# PKA kinase inh: inhibitors of human PKA kinase activity, primary screen, biochemical, ATP-depletion luminescence, Kemptide substrate; AID 524, 2006; cAMP-dependent protein kinase catalytic subunit alpha (Homo sapiens), P17612; actives 0.1% (n = 65,000); PKA Kemptide phosphorylation, Kinase-Glo ATP luminescence; inhibition, % at 6 µM;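 active means inhibition above the screen-wide mean inhibition plus 3 SD, cut at about 21% in these data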
# RORA act: activators of orphan receptor RORA, primary screen, cell-based, luminescence | actives 1.5% (n = 65,000) | CHO-K1 Gal4-RORA LBD luciferase reporter; percent increase over mock-subtracted basal signal | Nuclear receptor ROR-alpha (Homo sapiens), P35398 | AID 560, 2006 | activation, % at 10 µM;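 active means activation above the mean of all tested compounds plus 3 SD, cut at about 49% in these data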;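 further: 0% = DMSO-treated RORA cells and 100% = added signal equal to DMSO minus mock-transfected cells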
# An asterisk follows results filed as active; i = inactive; x = not tested or not shown.
SMILES,ROCK2 inh,JNK3 inh,SF-1 act,MMP-13 inhibitor,PKA kinase inh,RORA act
CSc1nc2ccccc2n1C(=O)NC1CCCCC1,4,0,9,0,5,-4
CC(Sc1cccc2cccc(C(=O)O)c12)C(=O)O (stereo not drawn),6,2,-18,3,10,-16
COc1cccc(C2C(C(=O)OC(C)C)=C(C)Nc3ncnn32)c1 (stereo not drawn),4,2,-19,1,2,-2
c1ccc(-n2ncc3c(NCCN4CCCCC4)ncnc32)cc1,9,4,69*,-4,13,40
CCC(=O)N1CCN(CCN=Cc2c(O)n(C3CCCCC3)c(=O)n(C3CCCCC3)c2=O)CC1,2,-14,10,-4,-3,0
Cc1nn(-c2ccc(Cl)cc2)c(N)c1C(O)(CSc1nccn1C)C(F)(F)F (stereo not drawn),4,2,-2,2,10,-12
CCc1nc(Nc2ccc(N3CCN(C(C)=O)CC3)cc2)c2oc3ccccc3c2n1,3,0,53*,2,1,12
CCOC(=O)c1c(C)nc2sccn12,-5,-1,4,4,4,-17
CN(C)S(=O)(=O)c1cccc(C(=O)Nc2ccc(Cl)cn2)c1,0,-1,65*,0,2,18
Cc1cccc(-n2ncc3c(NCc4cccs4)ncnc32)c1,5,22*,22,-8,7,46
Cc1cc(C(=O)CN2C(=O)NC3(CCCCC3)C2=O)c(C)n1Cc1ccc2c(c1)OCO2,22*,-5,25,0,11,13
CCOC(=O)C1=C(C)NC(=O)NC1c1ccc(OCCO)c(OC)c1 (stereo not drawn),5,2,-9,-3,-1,-16
O=C1c2ccccc2-c2onc3ccc(NCCCn4ccnc4)c1c23,4,38*,28,-1,10,11
O=c1oc2ccccc2cc1-c1nnc(-c2cccc(Br)c2)o1,0,6,53*,0,10,29
c1ccc(-c2nc3cnccn3c2Nc2ccc3c(c2)OCCO3)cc1,x,x,7,4,9,-6
CCCCCCOc1ccc(C(CC(=O)O)C(N)=O)cc1 (stereo not drawn),-5,-1,-14,26*,-11,-5
Cc1csc2ncc(C(=O)Nc3ccccc3F)c(=O)n12,3,-1,50*,2,1,40
Cc1c(=O)n(OCc2c(F)cccc2F)c2ccccc2[n+]1[O-],5,1,12,0,6,1
Clc1ccc(-c2ccc(-c3nn4c(-c5ccco5)nnc4s3)o2)cc1,2,9,-36,-26,7,-22
CCn1c(=O)cc(SCC(=O)Nc2ccccc2N2CCN(C)CC2)c2ccccc21,-2,2,8,2,3,-15
CCCOC(=O)c1ccc(NC(=O)c2ccoc2C)cc1,4,8,63*,-2,2,42
CCOC(=O)CSc1nc2ccccc2c(=O)n1NC(=O)c1ccccc1,5,-1,56*,0,10,2
CCCCC(=O)NC(Nc1ccc(C)cn1)(C(=O)OCC)C(F)(F)F (stereo not drawn),9,7,-6,1,3,-22
Cc1occc1C(=O)Nc1ccc2c(c1)OCCO2,-14,7,44,-2,1,23
O=C1NC(c2cccs2)Nc2sc3c(c21)CCCC3 (stereo not drawn),5,4,70*,-5,8,21
SMILES,ROCK2 inh,JNK3 inh,SF-1 act,MMP-13 inhibitor,PKA kinase inh,RORA act
C=CCNc1nc(-c2ccc(OC)cc2OC)cs1,3,-6,102*,0,9,52*
CCN(CC)S(=O)(=O)c1ccc2oc(SCC3CN=C(c4ccc(OC)cc4)S3)nc2c1 (stereo not drawn),-4,-4,-40,-2,4,-9
COc1ccccc1Nc1nc2ccccc2[nH]1,-3,-6,66*,6,5,6
CCC1Oc2nc(SC)nnc2-c2ccccc2N1C(=O)c1ccccc1 (stereo not drawn),1,0,50*,0,1,54*
CC(C)N1C(=O)CCC1C(=O)NC1CCCC1 (stereo not drawn),7,-4,-6,-3,11,-5
Cc1ccc(Cn2nnc3c(=O)n(CC(=O)N4CCN(c5ccccc5)CC4)cnc32)cc1,3,-4,12,1,8,-17
C/C=C/c1ccc(OCCSc2nc(C)cc(=O)[nH]2)c(OC)c1,2,-6,-5,2,0,-2
CN(C(=O)c1ccccn1)c1nnc(-c2cnccn2)s1,3,1,70*,4,13,44
O=C(Nc1ccc2c(c1)oc1ccccc12)c1ccc(Br)o1,-2,-3,38,-1,-3,68*
Cc1ccc(S(=O)(=O)Cc2cccc(C(=O)N3CCOCC3)c2)cc1,2,5,2,-2,2,-20
CCC(=O)Nc1cccc(-c2nc3ccccc3o2)c1,10,11,42,-21,6,8
COC(=O)c1ccc(NC(=O)C2CCCO2)cc1 (stereo not drawn),3,-3,20,0,3,20
CN(C)c1ccc(NC(=O)c2ccc(COc3cccc(Cl)c3)o2)cc1,x,x,42,2,2,73*
CCn1c(SCC(=O)Nc2ccc(N(C)C)cc2)nnc1-c1cccc(C)c1,7,-2,13,2,14,21
Brc1ccc(-c2nc(-c3ccncc3)no2)o1,-10,11,50*,6,2,27
c1ccc(CNc2ncnc3c2cnn3-c2ccccc2)cc1,8,21*,77*,-5,13,91*
CCOC(=O)C(CC)Sc1nc(-c2ccc(OC)cc2)nc2c1c(=O)n(C)c(=O)n2C (stereo not drawn),1,5,-6,9,5,-8
O=C(NCc1ccco1)Nc1ccc(Br)cc1Cl,4,2,60*,6,-2,57*
FC(F)(F)c1ccc(-n2ccnc2)nc1,1,0,-4,3,0,-6
O=C(NCc1ccc2c(c1)OCO2)c1cccc2c1C(=O)N(C1CCCCC1)C2,4,6,-1,-29,1,-11
CCc1ccc(N2CC(C(=O)Nc3nccs3)CC2=O)cc1 (stereo not drawn),6,0,6,4,11,-2
COCc1cc(=O)n2[nH]c(-c3ccccc3)cc2n1,2,-4,30,-44,0,22
Cc1cnc(C(=O)Nc2ccc3c(c2)CCC3)cn1,2,-1,40,-9,4,30
c1nc(N2CCCC2)c2[nH]cnc2n1,x,x,15,2,22*,11
COCC(=O)Nc1nc2ccc(S(C)(=O)=O)cc2s1,5,2,30,-5,6,38
